“Also recorded” adds a separate entry of the source.
B1: NGF: mature 118aa NGF peptide (protein)
chain: SSTHPVFHMGEFSVCDSVSVWVGDKTTATDIKGKEVTVLAEVNINNSVFRQYFFETKCRASNPVESGCRGIDSKHWNSYCTTTHTFVKALTTDEKQAAWRFIRIDTACVCVLSRKATRRG

Tests used:
[1] = test system: B5 and SH-SY5Y cells; assay: Competition of 125I-LIP2 binding; parameters: species or system human; conditions: 2 μM competitor, preincubated 1 h at 4°C, 10 nM 125I-LIP2
[2] = biological target: specific receptors (binding sites) for LIP2 on B5 human prostatic adenocarcinoma cells (human (endogenous in B5)); assay: radioligand binding
[3] = test system: PC12 cells; assay: F-actin redistribution in PC12 cells; type: cell-based, rat
Outline: (§1)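 B5 cells and PC12 cells were seeded in RPMI-1640 with 1% horse serum, with PC12 cells on poly-D-lysine. After 18 h, cells were exposed for 2 min at 37°C to test peptide (10−7, 10−8 or 10−9 M) or 100 ng/ml NGF. For PC12, a control peptide was used at 10−6 and 10−7 M. Cells were PBS-washed, fixed in 3% paraformaldehyde for 20 min and permeabilised in 0.1% Triton X-100 for 2 min. F-actin was stained with phallacidin–BODIPY or phalloidin–rhodamine and examined by fluorescence microscopy.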

[4] = test system: B5 cells; assay: F-actin redistribution in B5 cells; type: cell-based, human; conditions: 2 min at 37°C; LIP1, LIP2 or 100 ng/ml NGF
Outline: as §1

[5] = test system: PC12 cells; assay: Neurite outgrowth in PC12 cultures; type: cell-based, rat; conditions: NGF-treated; data not shown
[6] = test system: chick embryo DRG ganglia; assay: Neurite outgrowth in dorsal root ganglia; type: cell-based; conditions: 10 ng of mouse NGF; data not shown
Outline: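 Dorsal root ganglia were dissected from 9-day-old chick embryos. They were cultured with test peptides at 10−7, 10−8 and 10−9 M, or with 10 ng mouse NGF. Neurite outgrowth was scored.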

[7] = test system: Trk protein; assay: Trk tyrosine phosphorylation in PC12 cells overexpressing TrkA; type: cell-based; conditions: 200 ng/ml NGF, 5 min
Outline: (§2)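 Confluent B5 cells or TrkA-overexpressing PC12 cells (10–15-fold TrkA) were stimulated for 5 min with test peptide at 10−9 or 10−7 M, or with NGF at 200 ng/ml. Lysates were immunoprecipitated with a pan-Trk antibody against the TrkA C-terminus and run on 7.5% SDS-PAGE. Blots were probed overnight at 4°C with HRP-anti-phosphotyrosine (1:2,500) and detected by ECL. They were then stripped and reprobed with pan-Trk antibody as a loading control.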

[8] = test system: Trk protein; assay: Trk tyrosine phosphorylation in B5 cells; type: cell-based, human; conditions: 200 ng/ml NGF, 5 min
Outline: as §2

[9] = test system: Trk protein; conditions: ref Kaplan et al., 1991; cited from earlier work

Row | Molecule | Inhibition of 125I-LIP2 binding (in words) [1] | further results
1 | somatostatin | No significant inhibitory effect | 
2 | epidermal growth factor | No significant inhibitory effect | 
3 | vasoactive intestinal peptide [vasoactive intestinal peptide (VIP)] | No significant inhibitory effect | 
4 | ubiquitin | No significant inhibitory effect | 
5 | bombesin | No significant inhibitory effect | 
6 | α2-macroglobulin | No significant inhibitory effect | 
7 | aprotinin | No significant inhibitory effect | 
8 | 125I-LIP2 (iodinated 38aa synthetic peptide, sequence -40 to -3 of the rat NGF precursor) |  | Kd, high affinity binding site [2]: 2.8 nM; Kd, low affinity binding site [2]: 48 nM
9 | cytochrome c | No significant inhibitory effect | 
10 | pepstatin A | No significant inhibitory effect | 
11 | vasopressin | No significant inhibitory effect | 
12 | [Tyr^8] bradykinin (RPPGFSPYR; Bradykinin; UniProt P01042 381-389, looked up, variant F8Y) |  | F-actin redistribution, control peptide ([3]; 10^−6 and 10^−7 M): had no effect
13 | α-melanocyte stimulating hormone | No significant inhibitory effect | 
14 | methionine enkephalin | No significant inhibitory effect | 
15 | neurotensin | No significant inhibitory effect | 
16 | leupeptin | No significant inhibitory effect | 
17 | LIP2 (38aa synthetic peptide, sequence -40 to -3 of the rat NGF precursor), unlabelled |  | Kd [2]: 200 to 400 nM
18 | substance P | No significant inhibitory effect | 
19 | B1 | did not show any significant inhibition | F-actin redistribution, NGF ([3]; 2 min at 37°C, 100 ng/ml NGF): more abundant ruffling; F-actin redistribution [4]: neither NGF nor the peptides induced F-actin rearrangement in B5 cells; also recorded: had no effect on B5 cells; Neurite outgrowth, NGF [5]: dense neurite outgrowth; Neurite outgrowth, NGF [6]: dense neurite outgrowth; Trk tyrosine phosphorylation, NGF [7]: phosphorylation of Trk; Trk tyrosine phosphorylation, NGF [8]: phosphorylation of Trk; Time to trk tyrosine phosphorylation by NGF [9]: ≤ 1 min

Source: publication PMC2134812 (The Journal of Cell Biology, 1997)
